Here are results for four molecules from ChEMBL document CHEMBL1158061, “Alkaloids from Gelsemium elegans” (J Nat Prod, 2006).

What all share (format): functional, cell-based
For one experiment, the system named is Bel-7402. Put plainly: Cytotoxicity against human Bel-7402 cells by SRB method. The method, boiled down:
(§1)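 SRB assay on A-549 (human lung adenocarcinoma) and BEL-7402 (human hepatocellular carcinoma) cells, run by standard protocol with pseudolaric acid B as positive control. Values are reported as IC50 in molar units.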

Another experiment relates to P388. Put plainly: Cytotoxicity against mouse P388 cells by MTT method. The procedure, abridged:
(§2)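 MTT assay on P388 (murine leukemia) and HL-60 (human leukemia) cells, run by standard protocol with pseudolaric acid B as positive control. Values are reported as IC50 in molar units.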

The next experiment deals with A549. Put plainly: Cytotoxicity against human A549 cells by SRB method. The procedure, abridged:
as §1

In another experiment the test system is HL-60. Put plainly: Cytotoxicity against human HL-60 cells by MTT method. The method, boiled down:
as §2

Consider `CON1C(=O)[C@@]2(C[C@@H]3N=C([C@@H](C)C[C@H]4C(=O)OC[C@H]5[C@@H]4[C@@H](O)C[C@@H]5C)[C@@H]4[C@@H](O)[C@H]2OC[C@@H]43)c2ccccc21`, for which the IC50 with Bel-7402, in the experiment on P388, with A549 and with HL-60 was above 10 µM in each case.

Consider `CON1C(=O)[C@@]2(C[C@@H]3N=C([C@H](C)C[C@@H]4C(=O)O[C@H]5C[C@H](C)[C@@H](CO)[C@H]54)[C@@H]4[C@@H](O)[C@H]2OC[C@@H]43)c2ccccc21`, for which the IC50 with Bel-7402, in the experiment on P388, in the experiment on A549 and in the experiment on HL-60 was above 10 µM throughout.

As for `CCN(CC)C[C@@H]1C(=O)O[C@H]2C[C@H](C)[C@@H](CO)[C@H]21` [GELSEBAMINE], in the experiment on A549, the IC50 worked out at 0.634 µM.

As for `C=C[C@@]12CN(C)C3C1[C@@]1(C(=O)N(C[C@@H]4C(=O)O[C@H]5C[C@H](C)[C@@H](CO)[C@H]54)c4ccccc41)[C@H]1C[C@@H]2[C@@H]3CO1` [GELSEBANINE], the IC50 in the experiment with Bel-7402, with P388, in the experiment on A549 and with HL-60 was above 10 µM throughout.
